Data published in ChEMBL document CHEMBL4813987, “Membrane active 7-thiazoxime quinolones as novel DNA binding agents to decrease the genes expression and exert potent anti-methicillin-resistant Staphylococcus aureus activity” (Eur J Med Chem, 2021).
In brackets after ≈: the same amount, converted by molar mass. Activity calls are given as the source filed them. No cut-off for these calls is given here.

Tests used:
[1] = tested on: Staphylococcus aureus; assay: Antibacterial activity against methicillin-resistant Staphylococcus aureus assessed as reduction in microbial growth by two fold microdilution method; type: functional
Procedure, shortened: (§1)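 MIC determined by the standard two-fold broth micro-dilution assay, with norfloxacin and ciprofloxacin as reference agents.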

[2] = tested on: Staphylococcus aureus; assay: Antibacterial activity against Staphylococcus aureus assessed as reduction in microbial growth by two fold microdilution method; type: functional; procedure, shortened: as §1
[3] = tested on: Staphylococcus aureus; assay: Antibacterial activity against Staphylococcus aureus ATCC 25923 assessed as reduction in microbial growth by two fold microdilution method; type: functional
[4] = tested on: Staphylococcus aureus; assay: Antibacterial activity against Staphylococcus aureus ATCC 29213 assessed as reduction in microbial growth by two fold microdilution method; type: functional
[5] = tested on: Enterococcus faecalis; assay: Antibacterial activity against Enterococcus faecalis assessed as reduction in microbial growth by two fold microdilution method; type: functional
[6] = tested on: Klebsiella pneumoniae; assay: Antibacterial activity against Klebsiella pneumonia assessed as reduction in microbial growth by two fold microdilution method; type: functional
[7] = tested on: Pseudomonas aeruginosa; assay: Antibacterial activity against Pseudomonas aeruginosa ATCC 27853 assessed as reduction in microbial growth by two fold microdilution method; type: functional
[8] = tested on: Klebsiella pneumoniae; assay: Antibacterial activity against Klebsiella pneumonia in presence of (E)-1-cyclopropyl-6-fluoro-7-(4-(2-((2-methoxy-2-oxoethoxy)imino)-2-(thiazol-2-yl)ethyl)piperazin-1-yl)-4-oxo-1,4-dihydroquinoline-3-carboxylic acid (reference value: 2 ug/ml)
[9] = tested on: Staphylococcus aureus; assay: microbe, parasite or virus in culture
[10] = tested on: Staphylococcus aureus; assay: microbe, parasite or virus in culture; settings: ATCC 25923
[11] = tested on: Acinetobacter baumannii; assay: Antibacterial activity against Acinetobacter baumannii assessed as reduction in microbial growth by two fold microdilution method; type: functional
[12] = tested on: Escherichia coli; assay: Antibacterial activity against Escherichia coli assessed as reduction in microbial growth by two fold microdilution method; type: functional
[13] = tested on: Escherichia coli; assay: Antibacterial activity against Escherichia coli ATCC 25922 assessed as reduction in microbial growth by two fold microdilution method; type: functional
[14] = tested on: Pseudomonas aeruginosa; assay: Antibacterial activity against Pseudomonas aeruginosa assessed as reduction in microbial growth by two fold microdilution method; type: functional
[15] = tested on: Staphylococcus aureus; assay: Potency index, ratio of norfloxacin MIC to test compound MIC for antibacterial activity against methicillin-resistant Staphylococcus aureus assessed as reduction in microbial growth by two fold microdilution method; type: functional
[16] = tested on: Staphylococcus aureus; assay: Potency index, ratio of norfloxacin MIC to test compound MIC for antibacterial activity against Staphylococcus aureus ATCC 29213 assessed as reduction in microbial growth by two fold microdilution method; type: functional
[17] = tested on: Staphylococcus aureus; assay: Bactericidal activity against methicillin-resistant Staphylococcus aureus assessed as increase in sterilization rate at 2 ug/ml measured at 6 hrs by time kill assay; type: functional, organism-based; settings: dose 2.0 µg/ml
Procedure, shortened: (§2)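 Time-kill kinetics: MRSA exposed to the compound at several concentrations, with ciprofloxacin as positive control. Sterilization rate followed over time up to 6 h.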

[18] = tested on: Staphylococcus aureus; assay: Bactericidal activity against methicillin-resistant Staphylococcus aureus assessed as increase in sterilization rate at 4 ug/ml measured at 4 hrs by time kill assay; type: functional, organism-based; settings: dose 4.0 µg/ml; procedure, shortened: as §2
[19] = tested on: Klebsiella pneumoniae; assay: Synergistic antibacterial activity against Klebsiella pneumonia assessed as fractional inhibitory concentration index in presence of ciprofloxacin; type: functional
[20] = tested on: Escherichia coli; assay: Synergistic antibacterial activity against Escherichia coli assessed as fractional inhibitory concentration index in presence of ciprofloxacin; type: functional
[21] = tested on: Staphylococcus aureus; assay: Synergistic antibacterial activity against methicillin-resistant Staphylococcus aureus assessed as fractional inhibitory concentration index in presence of ciprofloxacin; type: functional
Procedure, shortened: (§3)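 MIC of the test compound and of ciprofloxacin determined alone and in combination against each strain. FIC index = (MIC of A combined / MIC of A alone) + (MIC of B combined / MIC of B alone). FIC index ≤0.5 scored synergy, >0.5–2 additivity, >2 antagonism.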

[22] = tested on: Staphylococcus aureus; assay: Additive antibacterial activity against Staphylococcus aureus ATCC 25923 assessed as fractional inhibitory concentration index in presence of ciprofloxacin; type: functional
[23] = tested on: Cell membrane; assay: Induction of membrane depolarization in methicillin-resistant Staphylococcus aureus at MIC by DiSC35 dye-based fluorescence assay; settings: TDE = time-dependent effect
Procedure, shortened: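 Cytoplasmic membrane potential of MRSA probed with the fluorescent dye diSC35. Cells treated at MIC, and fluorescence intensity recorded over time against untreated cells.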

[24] = tested on: Cell membrane; assay: Induction of inner membrane permeabilization in methicillin-resistant Staphylococcus aureus by propidium iodide staining based fluorescence microscopic analysis
Procedure, shortened: (§4)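 MRSA treated at 1–4 × MIC and stained with propidium iodide and calcein-AM. Fluorescence intensity measured on a spectrofluorimeter. Dual-stain cells imaged by fluorescence microscopy, scoring red (PI) and green (calcein) cells.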

[25] = tested on: Cell membrane; assay: Induction of inner membrane disruption in methicillin-resistant Staphylococcus aureus assessed as increase in red fluorescence intensity at 4 times MIC measured by calcein-AM dye based fluorescence analysis; procedure, shortened: as §4
[26] = tested on: Cell membrane; assay: Induction of inner membrane disruption in methicillin-resistant Staphylococcus aureus assessed as decrease in green fluorescence intensity at 4 times MIC measured by calcein-AM dye based fluorescence analysis; procedure, shortened: as §4
[27] = tested on: DNA; assay: Binding affinity to methicillin-resistant Staphylococcus aureus DNA assessed as maximum absorbance peak at 260 nm by UV spectroscopy; type: nucleic-acid assay
Procedure, shortened: (§5)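 Genomic DNA isolated from MRSA titrated with the compound. UV absorption spectra recorded in 1.0 cm quartz cells, and the binding constant derived from an equation and plot of the spectral data.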

[28] = biological target: T1, DNA gyrase (Staphylococcus aureus) (UniProt P0A0K8+P20831); assay: Binding affinity to DNA gyrase in methicillin-resistant Staphylococcus aureus assessed as decrease in gyrB gene expression after 3 hrs by RT-PCR method
T1 sequence (P0A0K8 2-644 limits assumed): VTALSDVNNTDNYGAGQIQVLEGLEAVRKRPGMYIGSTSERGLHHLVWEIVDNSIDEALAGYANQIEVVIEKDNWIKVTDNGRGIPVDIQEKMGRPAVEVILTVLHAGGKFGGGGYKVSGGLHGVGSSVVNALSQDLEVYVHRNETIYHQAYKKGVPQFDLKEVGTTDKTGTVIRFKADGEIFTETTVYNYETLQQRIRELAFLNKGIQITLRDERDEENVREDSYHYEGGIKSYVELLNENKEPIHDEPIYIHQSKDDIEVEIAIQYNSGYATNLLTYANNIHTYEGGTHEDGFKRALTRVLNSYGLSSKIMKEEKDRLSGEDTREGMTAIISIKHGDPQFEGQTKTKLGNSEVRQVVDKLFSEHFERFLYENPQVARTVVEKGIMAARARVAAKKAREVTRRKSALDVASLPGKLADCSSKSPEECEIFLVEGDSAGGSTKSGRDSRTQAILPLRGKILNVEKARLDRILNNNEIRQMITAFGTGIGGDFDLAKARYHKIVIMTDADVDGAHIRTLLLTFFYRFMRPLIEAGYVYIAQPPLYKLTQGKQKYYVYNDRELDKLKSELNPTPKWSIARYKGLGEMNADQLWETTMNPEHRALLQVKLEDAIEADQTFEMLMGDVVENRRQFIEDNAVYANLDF
T1 sequence (P20831 whole entry partner): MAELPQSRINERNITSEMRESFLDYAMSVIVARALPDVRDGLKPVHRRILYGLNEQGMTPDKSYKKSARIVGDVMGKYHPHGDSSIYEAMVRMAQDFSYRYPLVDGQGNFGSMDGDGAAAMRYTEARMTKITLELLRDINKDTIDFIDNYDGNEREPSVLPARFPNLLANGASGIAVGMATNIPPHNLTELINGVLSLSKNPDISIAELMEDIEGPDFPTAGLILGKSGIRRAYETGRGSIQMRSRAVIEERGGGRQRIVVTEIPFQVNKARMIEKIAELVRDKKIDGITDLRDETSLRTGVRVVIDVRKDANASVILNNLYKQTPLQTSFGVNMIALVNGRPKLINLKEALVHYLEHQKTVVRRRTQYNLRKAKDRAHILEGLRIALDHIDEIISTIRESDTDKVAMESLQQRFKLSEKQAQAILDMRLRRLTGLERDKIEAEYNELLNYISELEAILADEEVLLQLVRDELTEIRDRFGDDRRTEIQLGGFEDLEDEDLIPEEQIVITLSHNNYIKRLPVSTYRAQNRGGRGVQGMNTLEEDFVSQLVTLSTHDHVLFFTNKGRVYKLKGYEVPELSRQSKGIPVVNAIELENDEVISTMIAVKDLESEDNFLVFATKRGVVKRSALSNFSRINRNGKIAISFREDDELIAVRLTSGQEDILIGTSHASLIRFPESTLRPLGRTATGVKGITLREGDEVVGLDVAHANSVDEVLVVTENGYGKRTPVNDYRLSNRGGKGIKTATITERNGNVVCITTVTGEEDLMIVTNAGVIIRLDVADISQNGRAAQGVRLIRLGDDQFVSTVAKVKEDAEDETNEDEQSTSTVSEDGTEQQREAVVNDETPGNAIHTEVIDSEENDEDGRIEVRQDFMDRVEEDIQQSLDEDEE

[29] = biological target: T1, DNA gyrase (Staphylococcus aureus); assay: Binding affinity to DNA gyrase in methicillin-resistant Staphylococcus aureus assessed as decrease in femB gene expression after 3 hrs by RT-PCR method
[30] = biological target: T1, DNA gyrase (Staphylococcus aureus); assay: Binding affinity to DNA gyrase in methicillin-resistant Staphylococcus aureus assessed as decrease in mecA gene expression after 3 hrs by RT-PCR method
[31] = Hemolytic activity in human RBC incubated for 4 hrs by microscopic analysis relative to control; type: ADME, cell-based, Erythrocyte; settings: red blood cells (erythrocytes), read-out: Activity
Procedure, shortened: (§6)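 Processed red blood cells incubated with various compound concentrations (multiples of MIC) for 4 h at 37 °C in PBS; 1% Triton X-100 as positive control, PBS blank, saline control; hemolysis rate determined and cell integrity inspected by microscopy.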

[32] = tested on: HEK-293T; assay: Cytotoxicity against human HEK293T cells assessed as increase in cell survival incubated for 24 hrs by MTT assay relative to control; type: cell-based
Procedure, shortened: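 LO2 hepatocytes and 293T cells exposed to compound for 24 h; viability by colorimetric MTT proliferation assay, expressed as survival rate versus untreated cells.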

[33] = tested on: Staphylococcus aureus; assay: Antibacterial activity against methicillin-resistant Staphylococcus aureus assessed as reduction in bacterial growth at 20 to 140 ug/ml measured after 16 passages; type: functional, organism-based; settings: dose 20-140 µg/ml
[34] = tested on: Staphylococcus aureus; assay: Antibacterial activity against methicillin-resistant Staphylococcus aureus assessed as reduction in bacterial growth at 20 to 140 ug/ml measured after 16 passages in presence of ciprofloxacin; type: functional, organism-based; settings: dose 20-140 µg/ml
[35] = tested on: Klebsiella pneumoniae; assay: Antibacterial activity against Klebsiella pneumonia in presence of ciprofloxacin (reference value: 0.25 ug/ml); type: functional
[36] = tested on: Escherichia coli; assay: Antibacterial activity against Escherichia coli in presence of ciprofloxacin (reference value: 0.25 ug/ml); type: functional
[37] = tested on: Staphylococcus aureus; assay: Antibacterial activity against methicillin-resistant Staphylococcus aureus in presence of ciprofloxacin (reference value: 0.25 ug/ml); type: functional; procedure, shortened: as §3
[38] = tested on: Staphylococcus aureus; assay: Antibacterial activity against Staphylococcus aureus ATCC 25923 in presence of ciprofloxacin (reference value: 0.25 ug/ml); type: functional; procedure, shortened: as §3
[39] = tested on: DNA; assay: Binding affinity to methicillin-resistant Staphylococcus aureus DNA assessed as conformational changes in DNA duplex by UV spectroscopy; type: nucleic-acid assay; procedure, shortened: as §5
[40] = tested on: DNA; assay: Binding affinity to methicillin-resistant Staphylococcus aureus DNA assessed as compound-DNA complex formation by UV spectroscopy; type: nucleic-acid assay; procedure, shortened: as §5
[41] = tested on: DNA; assay: Competitive binding affinity to methicillin-resistant Staphylococcus aureus DNA assessed as DNA intercalation by AO staining based assay; type: nucleic-acid assay
Procedure, shortened: (§7)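 Competitive displacement on MRSA DNA, recorded by fluorescence in 1.0 cm quartz cells. For the AO–DNA complex, emission at 537 nm followed with increasing compound concentration. For the DAPI–DNA complex, DAPI fluorescence followed with increasing compound concentration.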

[42] = tested on: DNA; assay: Competitive binding affinity to methicillin-resistant Staphylococcus aureus DNA assessed as DNA intercalation by DAPI staining based assay; type: nucleic-acid assay; procedure, shortened: as §7
[43] = Hemolytic activity in human RBC at 64 times MIC incubated for 4 hrs by microscopic analysis relative to control; type: ADME, cell-based, Erythrocyte; settings: red blood cells (erythrocytes), read-out: Activity; procedure, shortened: as §6
[44] = tested on: Erythrocyte; assay: Hemolytic activity in human RBC at 16 times MIC incubated for 4 hrs by microscopic analysis; type: ADME, cell-based; procedure, shortened: as §6
[45] = tested on: Cell membrane; assay: Induction of inner membrane permeabilization in methicillin-resistant Staphylococcus aureus assessed as decrease in fluorescence intensity at 4 times MIC measured by calcein-AM dye based fluorescence analysis

O=C(O)c1cn(C2CC2)c2cc(N3CCNCC3)c(F)cc2c1=O [CIPROFLOXACIN]
MIC [1]: 8 µg/mL | MIC [2]: 2 µg/mL | MIC [3]: 2 µg/mL | MIC [4]: 0.5 µg/mL | MIC [5]: 2 µg/mL | MIC [6]: 2 µg/mL | MIC [7]: 1 µg/mL | MIC [8]: 0.125 µg/mL | MIC [9]: 2 µg/mL (≈ 6.04 µM) | MIC [10]: 1 µg/mL (≈ 3.02 µM)

CCn1cc(C(=O)O)c(=O)c2cc(F)c(N3CCN(CC(=O)c4nccs4)CC3)cc21
MIC [1]: 4 µg/mL | MIC [2]: 4 µg/mL | MIC [3]: 2 µg/mL | MIC [4]: 1 µg/mL | MIC [5]: 2 µg/mL | MIC [6]: 32 µg/mL | MIC [11]: 16 µg/mL | MIC [12]: 32 µg/mL | MIC [13]: 64 µg/mL | MIC [14]: 4 µg/mL | MIC [7]: 2 µg/mL | Ratio [15]: 4 | Ratio [16]: 16

COC(=O)CO/N=C(\CN1CCN(c2cc3c(cc2F)c(=O)c(C(=O)O)cn3C2CC2)CC1)c1nccs1
MIC [1]: 0.25 µg/mL | MIC [2]: 0.25 µg/mL | MIC [3]: 0.25 µg/mL | MIC [4]: 0.25 µg/mL | MIC [5]: 0.25 µg/mL | MIC [6]: 0.25 µg/mL | MIC [11]: 0.25 µg/mL | MIC [12]: 1 µg/mL | MIC [13]: 0.25 µg/mL | MIC [14]: 0.25 µg/mL | MIC [7]: 0.25 µg/mL | Activity [17]: Active | Activity [18]: Active | FIC [19]: 0.3125 | FIC [20]: 0.3125 | FIC [21]: 0.5 | FIC [22]: 1.5 | Activity [23]: Tde | Activity [24]: Dose-Dependent Effect | Activity [25]: Active | Activity [26]: Active | Activity [27]: Active | Activity [28]: Active | Activity [29]: Active | Activity [30]: inactive | hemolysis at 4 h [31]: < 3% | Activity [32]: > 90% | Activity [33]: Active | Activity [34]: inactive | MIC [35]: 0.0625 µg/mL | MIC [36]: 0.0625 µg/mL | MIC [37]: 0.125 µg/mL | MIC [38]: 0.25 µg/mL | Activity [39]: Active | Activity [40]: Active | Activity [41]: Active | Activity [42]: Active | hemolysis at 4 h, 64 times MIC [43]: < 5% | Activity [44]: Non-Toxic | Activity [45]: Active
